In the EternaBench riboswitch data:

Tested on: MS2 coat protein
Test: apparent Kd, MS2 coat protein; higher = weaker binding; RNA-MaP array; FMN 200 µM where present
Outline: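 Designs were transcribed by stalled E. coli RNA polymerase on Illumina sequencing-chip clusters. They were titrated with SNAP-549-labelled MS2 coat protein from 0.7 or 1.5 nM, doubling to 3 µM, in 100 mM Tris-HCl pH 7.5, 80 mM KCl, 4 mM MgCl2, BSA, DTT, yeast tRNA and Tween-20, without and then with constant ligand. The apparent Kd is the median of filtered per-cluster fits after normalisation of green signal to red-channel RNA signal and control-cluster median Fmax.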

[1] = designed as: OFF switch for flavin mononucleotide, no ligand
[2] = ligand present: flavin mononucleotide, designed as: OFF switch for flavin mononucleotide
[3] = designed as: ON switch for flavin mononucleotide, no ligand
[4] = ligand present: flavin mononucleotide, designed as: ON switch for flavin mononucleotide

Sequence | apparent Kd [1] | apparent Kd [2] | apparent Kd [3] | apparent Kd [4]
UGUGCUAUGUAGAAGGCAGAUCUGAUUCAGAUCUGAGGAUAUACAUGAGGAUCACCCAUGUUAUGCACCAGCACGAGAGUGCAG | 9.17 nM | 24 nM |  | 
UUGCCUCAGAACAUGAGGAUCACCCAUGUGCUGCGGGCAUCGUAGGAUAUGAUGGUAUGAUACCAUCAGAAGGAUGAUGGUACC |  |  | 6.18 nM | 5.77 nM
GUCAGCUCGUGAGGAUAUACAACACUGCUUCGGCAGUGUAUUAAGAUCACAUGAGGAUCACCCAUGUAGAAGGCACGAGCAGAU | 13.4 nM | 258 nM |  | 
GCGCGAAGGUAGGAUAUCCAGGGAUCUUCCCGCGGAGAAGGACCCACAUGAGGAUCACCCAUGUGGUGAUCCUG | 16.1 nM | 17.4 nM |  | 
GGAAAUCAUGUAGGAUAUGCAUGGCGAAGCUACGCAGAAGGACAUGAGGAUCACCCAUGUUAUAGCUACCCAGUUAGGUGGCAA | 122 nM | 172 nM |  | 
AAUAAACUCACAGGAUAUAGCAGAGGUCGCGUGUACUUACAGGCGACGAGGCUAGAAGGGUGACCACAUGAGGAUCACCCAUGU |  |  | 1010 nM | 113 nM
GCACGGAAAGGAUAUGCACGGCUAGCUCGCGUUUUUGUGUGACAUGAGGAUCACCCAUGUAGAAGGUUCAGUGG | 68 nM | 71.8 nM |  | 
AUGUACCUAGGAUAUACAUGAGGAUCACCCAUGUAGCUUCACGUGGUAGGAUCCUUUGGUAGAAGGAGGAUCUU | 37.3 nM | 68.2 nM |  | 
AAUCCACAUGAGGAUCACCCAUGUCAGGAUAUCGCGCGCGCGUUUUCGGUCUCGCGCGCGAGAAGGGACGGCUG | 24 nM | 48.2 nM |  | 
GCCGAAAGUGUGAGGAUAUACCUAUGGAUACAUAGGUAGAAGGCACAUGAGGAUCACCCAUGUGUUUCAACGGC | 19.3 nM | 71.6 nM |  | 
UGUCGGAGAAGAGGAUAUUACAUGAGGAUCACCCAUGUAUGAACCAAUAGCUGGAAACAGCAAUGUAAGAAGGCUGCUCCGACA | 5.32 nM | 23.1 nM |  | 
GCAGGUUAAGUCAGGAUAUACCUAUGGAUACAUAGGUAGAAGGGACAUGAGGAUCACCCAUGUUCCUCACCUGC | 15.6 nM | 34.3 nM |  | 
GAGAAGGGAGGAUAUGCUGCUCGUCACUUGCGUGAUGAGUAGCAGAAGGCACAUGAGGAUCACCCAUGUAAAGG | 84.2 nM | 29.4 nM |  | 
GCGCAGCCGGGUGAGGAUAUCGGUGGUAAAACAUGAGGAUCACCCAUGUCCGAAGCUCGGACUUCCGAGAAGGCGCCCAGCUGCA |  |  | 115 nM | 14.4 nM
CGCCGCACCAGCCGGCGGCAGGGUCAGGAUAUACAUGAGGAUCACCCAUGUGAACGGUGCCCAAUGUAGAAGGGACGAAGAGAC | 20.5 nM | 32.6 nM |  | 
AAUAACAGAGGAUAUACUGUUUUAUGUGUUUAUUGUUUUAAACAUGAGGAUCACCCAUGUAGAAGGCUGAAUGA | 43.8 nM | 41.9 nM |  | 
CACGAUGAUGUAGGAUAUAUACUGGAAUACAGUAUAGAAGGACAUGAGGAUCACCCAUGUUAAGUGCCUCCAAGUAACAUCGUG | 17.2 nM | 25.4 nM |  | 
UUAUUAUAUGUAGGAUAUGCAUAUUAUUAUUAUGCAGAAGGACAUGAGGAUCACCCAUGUAUGUUAUUAUUAUAUAUUAUAUAU | 26.1 nM | 34.7 nM |  | 
UGUCGGAGCAGAGGAUAUAUACAUGAGGAUCACCCAUGUAAAUGAAUGAGCUGGAAACAGCAAGUAUAGAAGGCUGCUCCGACA |  | 16.5 nM |  | 
GCCAGGAUGUGAGGAUAUGCUGAGGAUACCUCAGCAGAAGGCACAUGAGGAUCACCCAUGUACACUUAUCAUAAAUACCCUGGC | 13.5 nM | 18.1 nM |  | 
GCCGAUUAAGUGAGGAUAUACCUAUGGAUACAUAGGUAGAAGGCACAUGAGGAUCACCCAUGUUCCUUAACGGC | 11.2 nM | 30 nM |  | 
UUGGACGUCGUAGGAUAUGUAGGAUAUUCCUACAUGAGGAUCACCCAUGUUGACAUGGAAGAAGGACAGAAGGAUGAUGUCCAU |  |  | 414 nM | 5.34 nM
AAAGGCCAAGGAUAUACAUGAGGAUCACCCAUGUCGAGUCCCGGGCAUGUAAGUUGGUGUAGAAGGUGGAAGAA | 13.4 nM | 13.5 nM |  | 
AAAAAAAAAAGGCAGGAUAUUCAAAAAAAAACAUGAGGAUCACCCAUGUAAAAAAAAAAAAAAUGGAAGAAGGGCCAAAAAAAAAA |  |  | 21.1 nM | 22.5 nM
AAGAAACAUGAGGAUCACCCAUGUCAGGAUAUCUCGAAAAGCAUAGAAAUAUGCGAAGAGAGAAGGGACAAGAA | 65 nM | 57 nM |  | 
CGCUCAAUUACUUUGAAUAGAAUCAGAAGGCGUUACAUGAGGAUCACCCAUGUUAUGAUGUGUAACGAGGAUAUGAAUUGAGCG | 38.2 nM | 208 nM |  | 
AUACGCUGAGGAUAUACCAAAACAACAACCUCGUGUAUAAUACAUGAGGAUCACCCAUGUAGAAGGCAGUAAAC | 58.6 nM | 116 nM |  | 
CCCGUGUGUUAAGGAUAUGGCAGGCGCGUUGAACCAGAAGGUAGCACAUGAGGAUCACCCAUGUGAAUGCUCGCGACUCGAGCG | 43.6 nM | 18.2 nM |  | 

Sequence | apparent Kd [1] | apparent Kd [2] | apparent Kd [3] | apparent Kd [4]
AGAUGGCGAGGAUAUACAUGAGGAUCACCCAUGUGAAGAAGAAUAGUGAGGAAGAAAAGUAGAAGGCGCUGUCA | 53.6 nM | 180 nM |  | 
GGGUGACUAGGAUAUACAUGAGGAUCACCCAUGUGUACUGGACCUGGGUAGUCUUGGAGUAGAAGGAGUAGCUG | 85.3 nM | 127 nM |  | 
GCGGGACGUCGAGGAUAUGGGUGUGCGAGUCUUGGCACUGGACAUGAGGAUCACCCAUGUCGCUUCCAGAAGGCGACGUCCCUA |  |  | 34.8 nM | 6.67 nM
GUCGGAAACGACAAAAGUACCGGAGCAGAAGGCAUGUCAUAAGACAUGAGGAUCACCCAUGUGCAUGAGGAUAUGCUCCGGUAC |  |  | 5.45 nM | 4.68 nM
CUAUGAGCGAUAGGAUAUACUGAGAUUGAAUGGGUAGAAGGAUCGAUCGUGUAGAAGACAUGAGGAUCACCCAUGUUACGGGCC |  |  | 73.9 nM | 93.5 nM
AAUAUGUUGCAGAAGGUUAUAUUUUUUUAGUACCUCAUGACAUGAGGAUCACCCAUGUUUUUGUUGAAGGAUAUGCAAUAUAUU | 17.1 nM | 14.3 nM |  | 
GUUUCUAUAAGUUAUAUUUAACAGUCAGAAGGUGAUACUACGACAUGAGGAUCACCCAUGUAAUUCAAGGAUAUGAACUUAAUC |  |  | 1570 nM | 999 nM
AAAUUUAACGAAGGAUAUACUAACAUGAGGAUCACCCAUGUGUGCUUUGUGUUGCUGAAAUUCGGGUAGAAGGUCGUAUACAUA | 82.8 nM | 118 nM |  | 
AUCAGCUUGACAGGAUAUGCAUGUCAACGAAAGUUGACAAUCUUAAUAACAUGAGGAUCACCCAUGUAGAAGGGUCGAGCUGAU | 17.4 nM | 19.9 nM |  | 
UUAUUUAGUGUGAGGAUAUGCUGGUCGAUAGAUCAGCAGAAGGCACAUGAGGAUCACCCAUGUAAUAUAUUAAA | 58.9 nM | 248 nM |  | 
GUAUGGGUAGAAGGACAUGAGGAUCACCCAUGUUGUGUGUCUAAGGAUAUUAGAGAAGAUUGACGUAAGAAGGUAGAUGUGUGG | 94.2 nM | 80.8 nM |  | 
AGAUAUGAUGCAGGAUAUCUAUCUUGAAUGAGGAGAGAAGGGCAAGCAGAGACAUAAGCCUUAUUACAUGAGGAUCACCCAUGU | 10.2 nM | 7.9 nM |  | 
ACAUGAGGAUCACCCAUGUGAUGAUCUUCCAUGUCAUAUUUCAGAAGGCUCGCAUGUUUGAUGAGAGAGGAUAUGGAAUAUGCG | 790 nM | 368 nM |  | 
UUUUUAUAAUAGAAGGAGGACUUCAUGAGGAUCACCCAUGUGUUAGUACUUAGGAUAUGUAAUAACAUGAGGAUCACCCAUGUC |  |  | 45.3 nM | 45.7 nM
UUCAUCAAUGAAGGAUAUCUAUAUCCAACAUGAGGAUCACCCAUGUUGAGGAUCACCCAUGUAAAGGAGAAGGUUAAUAUAACU |  |  | 35.9 nM | 31.4 nM
GUAGCAUUCUGAGGAUAUUCAUACCGGAAACGGACAUGAGGAUCACCCAUGUGGCGAAAGCCUAGGGAGAAGGCAGUAUGCUAC |  |  | 56.6 nM | 13.8 nM
UGAAGGUAAGGAUAUACAUGAGGAUCACCCAUGUUGUCAUUUCUGUCUGGGCAGGCAUGUAGAAGGUACCUACA | 26.4 nM | 87.3 nM |  | 
UAAAAUAGUGUGAGGAUAUGCUGGUCCUUGGAUCAGCAGAAGGCACAUGAGGAUCACCCAUGUAGUUAAUUUUA | 40.5 nM | 218 nM |  | 
UGUCGGAGCAGAGGAUAUUACAUGAGGAUCACCCAUGUAUGAACCAAUAGCAGGAAACAGCAAUGUAAGAAGGCUGCUCCGACA | 10.3 nM | 77.4 nM |  | 
CCCAUGUCAGGAUAUCUAAGAGAGGGCCAGCCCUCUCCUCCGGAGAAGGGACAUGAGGAUCACCCAUGUAAAAC | 129 nM | 25.5 nM |  | 
ACAUGAGGAUCACCCAUGUGAGGAUCUCCCAUGUUAUAUUUCAGAAGGCUCGUGUGUUUGAUGAGAGAGGAUAUGGAAUAUACG | 73.7 nM | 49.7 nM |  | 
GGGUAACAUGAGGAUCACCCAUGUGAGGAUAUCCUAGGGAUGGAAGCCCGGCCAACCAGGAGAAGGUACUAAAG | 83.2 nM | 89.7 nM |  | 
GUUUUGGGAGGAUAUGCGUGGAUUAUUUUCGUAUGUUGUUUACAUGAGGAUCACCCAUGUAGAAGGUCUAGAGC | 39.7 nM | 133 nM |  | 
UGGUACUAGGGAGGAUAUGGGAAGAUACAUGAGGAUCACCCAUGUUUAAGAAUGCCGAGAGGCAAUUAGAAGGCCCUAGUACCU |  |  | 983 nM | 148 nM
GGGCCACAUGAGGAUCACCCAUGUAAACCCGUGCUCAGGGCACAGGAUAUGGGCCUGGAUUAGGCCCAGAAGGGUGGUCUGGCC |  |  | 29.4 nM | 10.6 nM
GGUCGGAGCAGAGGAUAUACAUGAGGAUCACCCAUGUAAUAAAGUGAAGCCUGGAAACAGGCAAUGUAGAAGGCUGCUCCGACA | 10.8 nM | 70.6 nM |  | 
GUUCUGUUAGGAUAUUGGAAAUCCGUAGCUGUGGCGCGCUUCAAGAAGGAACAUGAGGAUCACCCAUGUGAAAU | 25 nM | 25.4 nM |  | 
